# PPC-1+TRAIL kill = compounds killing PPC-1 cancer cells with TRAIL present, primary screen, TRAIL potentiator project, ATPLite luminescence, uHTS | AID 1443, 2008 | 220,000 compounds, 0.41% hits | cell killing (% activity), % at 4 µM or 5 µM | PPC-1 cells + TRAIL, ATPLite viability luminescence;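 active = cell killing above 50% in the first pass at 4 µM, then a duplicate retest at 5 µM averaging 50% or more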;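 also: plate controls were cells with TRAIL plus DMSO for no effect and medium-only wells lacking cells for full effect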
# STAT3 blocker = IL-6 driven STAT3 reporter inhibitors, primary screen, U3A cells, luciferase, luminescence, MLSCN library; AID 862, 2007; inhibition, % at 5.5 µM; IL-6 STAT3-luciferase reporter; host cell line lacks STAT1; 190,000 compounds, 0.89% hits;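 active = inhibition above the mean inhibition across all screened compounds plus 3 SD, cut at about 44% in these data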;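 also: 0% = DMSO only wells and 100% = 100 µM nifuroxazide control wells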
# STAT1 blocker = STAT1 signaling inhibitors, primary screen, cell-based, HTS, luciferase reporter | inhibition, % at 5.5 µM | 200,000 compounds, 0.35% hits | NIH 3T3 STAT1-luciferase reporter, IFN-gamma, luminescence | AID 920, 2007;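 active = inhibition above a set limit, the mean inhibition across all tested compounds plus 3 SD, cut at about 34% in these data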;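 also: 0% = IFN-gamma with DMSO and 100% = IFN-gamma with 300 µM nifuroxazide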
# C8 TRAIL sens = viability loss with TRAIL in NB7+C8 cells, primary screen, TRAIL sensitizer project, cell-based, ATPlite luminescence. AID 624354, 2012. inhibition (viability loss, TRAIL sensitization), % at 10 µM. 360,000 compounds, 1% hits;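 active = compounds causing at least 50% loss of cell viability in the single-dose screen, relative to plate controls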
# STAT3 activator = IL-6 driven STAT3 reporter potentiators, primary screen, U3A cells, luciferase, luminescence, MLSCN library. activation (% of control), % at 5.6 µM. 190,000 compounds, 0.91% hits. IL-6 STAT3-luciferase reporter; 100% = signal with IL-6 EC80 alone;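 active = activation above the screen-wide mean of compound activation plus 3 SD, cut at about 130% in these data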;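 also: 0% = background luminescence of wells with medium and substrate only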
#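 system = STAT3-luciferase reporter U3A cells | reagent = IL-6 stimulus at 33 ng/mL final | timing = 1 h compound pre-exposure, 6 h IL-6 stimulation, 37 °C | measured by = luminescence | evaluation = % activation versus median of IL-6-stimulated wells | control set = IL-6-only wells as 100% reference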
# Starred values were filed as active, the others as inactive; . = not tested or not shown. Rows were chosen to be rich in hits. Some 1.8% of all compounds tested hit in one or more screens of this group.
SMILES,PPC-1+TRAIL kill,STAT3 blocker,STAT1 blocker,C8 TRAIL sens,STAT3 activator
Cc1ccc(-c2ccccc2NC(=O)CCl)o1,0,3,5,48*,100
CC(=O)OCC1OC(OCc2cn(C[C@H]3CC[C@H](Cn4cc(COC5OC(COC(C)=O)C(OC(C)=O)C(OC(C)=O)C5OC(C)=O)nn4)O3)nn2)C(OC(C)=O)C(OC(C)=O)C1OC(C)=O (stereo not given in full),.,.,.,2,.
c1cc(-c2cc3cc(N4CCOCC4)ccc3o2)cs1,.,.,.,79*,.
CC(C)NC(=O)CNc1ccc(C(F)(F)F)cc1[N+](=O)[O-],3,-2,-7,0,103
COc1cc(NCc2ccccc2)c2ncn(C(C)C)c2c1,.,.,.,-1,.
CC(=O)CSc1ccc(-c2nc3cc(C)c(C)cc3[nH]2)cn1,.,103*,85*,78*,14
CCN1CCN(c2c(Cl)cccc2NC(=O)c2ccc([N+](=O)[O-])o2)CC1,.,.,.,59*,.
CN=c1scc(-c2cccs2)n1/N=C/c1ccc(O)c(O)c1O,38,45*,47*,91*,64
O=C(Nc1ccccn1)c1ccc2c(=O)n3c(nc2c1)CCCCC3,.,.,.,60*,.
CC(=O)c1ccc2c3c(cccc13)C(=O)N(CCc1ccccc1)C2=O,7,-101,-36,6,183*
C=C1CC2(CC(c3ccccc3)OC(c3ccccc3)C2)OC1=O (stereo not given),.,.,.,64*,.
Cc1ccc(C(=O)O/N=C(\N)c2ccccn2)c(C)c1,.,.,.,94*,.
C/C=C(\C)C(=O)OC1[C@H](OC(C)=O)C2(CO)C(CC1(C)C)C1=CCC3C4(C)CCC(O[C@@H]5O[C@H](C(=O)O)[C@@H](O[C@@H]6O[C@H](CO)[C@@H](O)[C@H](O)[C@H]6O)[C@H](O)[C@H]5O[C@H]5O[C@H](CO)[C@@H](O)[C@H](O)[C@H]5O)[C@](C)(CO)C4CCC3(C)[C@]1(C)C[C@H]2O (stereo not given in full),.,.,.,89*,.
COC(=O)CC1COc2ccccc2N1C(=O)c1cc(OC)c(OC)c(OC)c1 (stereo not given),.,.,.,-6,.
c1ccc(-c2csc(Nc3cccnc3)n2)cc1,7,-54,-41,-7,149*
COc1ccc(NC(=O)Nc2nc(C(N)CC(C)C)cs2)cc1 (stereo not given),.,.,.,7,.
C=CCOC(=O)c1[nH]c2c(c1C)C(=O)CC(c1cc(OC)c(OC)c(OC)c1)C2 (stereo not given),5,46*,42*,28,63
CN(Cc1ccccn1)C(=O)CC1C(=O)NCCN1Cc1ccc(F)cc1Cl (stereo not given),.,.,.,-6,.
CC(=O)Nc1ccc(S(=O)(=O)N2CCN(CCN3CCOCC3)CC2)cc1Cl,12,.,.,-5,.
Cn1c(=O)c2c(SCC(=O)Nc3ccccc3F)nc(C3CC3)nc2n(C)c1=O,.,.,.,50*,.
CC12CCCCN1CCCc1c2[nH]c2ccccc12 (stereo not given),22,-36,-5,5,136*
CCOC(=O)C1(NC(=O)C2(NC(=O)CN3C(=O)c4ccccc4C3=O)CCCC2)CCCC1,.,.,.,3,.
c1ccc2c(-c3nc(-c4ccncc4)no3)cccc2c1,16,-37,-32,-1,136*
O=C(CCc1ccc(S(=O)(=O)N2CCOCC2)cc1)N/N=C/c1ccc(O)c(O)c1O,10,-10,5,49,106
Cc1cc(NC2=CC(=O)C(=O)c3ccccc32)no1,.,.,.,72*,.
SMILES,PPC-1+TRAIL kill,STAT3 blocker,STAT1 blocker,C8 TRAIL sens,STAT3 activator
Cc1c(CN2CCc3c([nH]c4ccccc34)C2C2CCCCC2)cnn1C (stereo not given),11,-25,6,-4,126
Cc1cc(CSCc2ccc(Cl)cc2)no1,.,.,.,15,.
Cc1cc(OC(=O)c2ccccc2Cl)cc(=O)n1C,-1,16,35*,-21,91
CC1CCCCC1NC(=O)C1CCC(CNS(=O)(=O)c2ccccc2)CC1 (stereo not given),.,.,.,0,.
CCCCCCc1cc2cc(C(=O)Nc3ccc(OC)cc3)c(=O)oc2cc1O,22,-10,-5,51*,107
CCOc1ccc2nc(NC(=O)C3=NN(c4ccccc4)C(=O)CC3)sc2c1,8,26,-8,15,81
Cc1cc(C)c(NC(=O)COc2cccnc2[N+](=O)[O-])c(C)c1,.,.,.,0,.
CC(CCc1ccccc1)NC(=O)c1ccccc1 (stereo not given),12,0,-1,-4,105
COc1ccc(-c2nn(-c3ccccc3)cc2/C=N/NC(=O)c2ccc(Br)o2)cc1,15,45*,0,69*,69
O=C(CN1CCN(Cc2ccccc2)CC1)Nc1ccc(Cl)cc1,.,.,.,-14,.
